Test results published in ChEMBL document CHEMBL1126013, “Synthesis and evaluation of some water-soluble prodrugs and derivatives of taxol with antitumor activity” (J Med Chem, 1992).

Assays:
[1] = tested on: B16; assay: Percentage change in cell number of B16 melanoma cells treated with 10e-6 M dose; type: functional, Mus musculus
How it was run: (§1)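 B16 melanoma cells exposed to 10⁻⁵ or 10⁻⁶ M compound for 8 h, then rinsed three times with fresh medium. Cells then grown in drug-free medium for 48 h and counted. Result given as percent change relative to the cell number at time zero. Controls are the average of three experiments.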

[2] = species on record: Bos taurus; assay: Relative effect on microtubular assembly (Tubulin polymerized by derivative/tubulin polymerized by taxol); type: functional
How it was run: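 Bovine brain tubulin, purified from microtubule-associated proteins by phosphocellulose chromatography, used at 10 μM. Turbidity followed at 350 nm. Polymer pelleted at 200000g, 37 °C, 4 min, depolymerized on ice, and protein measured by Bradford.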

[3] = Solubility in water; type: physicochemical; conditions: read-out: S
[4] = tested on: Mus musculus; assay: Number of survivors after 11 days at a dose of 10.5 mg/Kg tested in 6 mice; type: functional
How it was run: (§2)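 MX-1 human mammary carcinoma xenograft implanted under the renal capsule of mice. The study was run at the National Cancer Institute following the procedures of NIH Publication No. 84-2635. Average tumor weight was recorded at the start and end of treatment, and survivors were counted after 11 days. Dosed groups were compared with an untreated control group.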

[5] = tested on: Mus musculus; assay: Number of survivors after 11 days at a dose of 5.25 mg/Kg tested in 6 mice; type: functional; how it was run: as §2
[6] = tested on: Mus musculus; assay: Final average tumor weight was measured in mice induced with human mammary carcinoma at a dose of 5.25 mg/Kg; type: functional; how it was run: as §2
[7] = tested on: Mus musculus; assay: Tumor growth or regression measured as Percent treated by control at a dose of 5.25 mg/Kg to mice with MX-1 xenograft; type: functional
How it was run: (§3)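 Subrenal capsule MX-1 mammary xenograft in mice, run at the National Cancer Institute per NIH Publication No. 84-2635. %T/C = (Δ tumor weight treated / Δ tumor weight control) × 100 where tumors grew. Where tumors regressed, %T/C = (Δ tumor weight treated / initial control tumor weight) × 100.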

[8] = tested on: Mus musculus; assay: Initial average tumor weight was measured in mice induced with human mammary carcinoma at a dose of 42 mg/Kg; type: functional; how it was run: as §2
[9] = tested on: Mus musculus; assay: Initial average tumor weight was measured in mice induced with human mammary carcinoma at a dose of 5.25 mg/Kg; type: functional; how it was run: as §2
[10] = tested on: Mus musculus; assay: Antitumor activity of taxoland the derivative against mammary carcinoma xenograft in mice; type: functional
How it was run: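 MX-1 human mammary carcinoma xenograft implanted under the renal capsule in mice. Study run at the National Cancer Institute following NIH Publication No. 84-2635. Tumor weights recorded at the start and at the end. Survivors counted after 11 days. %T/C = (Δ tumor weight treated/Δ tumor weight control) × 100 where the tumor grows, and (Δ tumor weight treated/initial control tumor weight) × 100 where it regresses.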

[11] = tested on: Mus musculus; assay: Tumor growth or regression measured as Percent treated by control at a dose of 10.5 mg/Kg to mice with MX-1 xenograft; type: functional; how it was run: as §3
[12] = tested on: B16; assay: Concentration required to inhibit the proliferation of B16 melanoma cells was determined; type: functional, cell-based; conditions: Mus musculus
[13] = tested on: Mus musculus; assay: Final average tumor weight was measured in mice induced with human mammary carcinoma at a dose of 42 mg/Kg; type: functional; how it was run: as §2
[14] = tested on: Mus musculus; assay: Initial average tumor weight was measured in mice induced with human mammary carcinoma at a dose of 10.5 mg/Kg; type: functional; how it was run: as §2
[15] = tested on: B16; assay: Relative effect on B16 melanoma cell proliferation was determined [IC50 (taxol)/IC50 (derivative)]; type: functional, Mus musculus
[16] = tested on: Mus musculus; assay: Final average tumor weight was measured in mice induced with human mammary carcinoma at a dose of 10.5 mg/Kg; type: functional; how it was run: as §2
[17] = tested on: Mus musculus; assay: Number of survivors after 11 days at a dose of 42 mg/Kg tested in 5 mice; type: functional; how it was run: as §2
[18] = tested on: B16; assay: Percentage change in cell number of B16 melanoma cells treated with 10e-5 M dose; type: functional, Mus musculus; how it was run: as §1
[19] = tested on: Mus musculus; assay: Tumor growth or regression measured as Percent treated by control at a dose of 42 mg/Kg to mice with MX-1 xenograft; type: functional; how it was run: as §3

CC(=O)O[C@H]1C(=O)[C@]2(C)[C@@H](OC(=O)CN(C)C)C[C@H]3OC[C@@]3(OC(C)=O)[C@H]2[C@H](OC(=O)c2ccccc2)[C@]2(O)C[C@H](OC(=O)[C@H](OC(=O)CN(C)C)[C@@H](NC(=O)c3ccccc3)c3ccccc3)C(C)=C1C2(C)C.CS(=O)(=O)O.CS(=O)(=O)O
Change in cell number [1]: 137% | Relative effect [2]: 0.42 | solubility [3]: > 8.11 mM | No. of survivors [4]: 5 | No. of survivors [5]: 6 | Final average tumor weight [6]: 2.51 mg | T/C [7]: 70% | Initial average tumor weight [8]: 0.66 mg | Initial average tumor weight [9]: 0.71 mg | Relative antitumor activity [10]: 4 | T/C [11]: 193% | IC50 [12]: 42 nM | Final average tumor weight [13]: 4.35 mg | Initial average tumor weight [14]: 0.59 mg | Relative effect [15]: 0.45 | Final average tumor weight [16]: 5.55 mg | No. of survivors [17]: 4 | Change in cell number [18]: -72% | T/C [19]: 144%
